Entries after “also recorded” stand apart in the source; their conditions may differ.
Tests used:
[1] = Stability in simulated gastric fluid; type: in vitro ADME
Outline: (§1)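 Test compound at 1 μM final was incubated at 37 °C in CD-1 mouse plasma, or in simulated gastric or intestinal fluid made per the USP National Formulary. Samples were taken at 0, 5, 15, 30, 60, 120 and 240 min and quenched with 3 volumes of acetonitrile/1% formic acid, then centrifuged. Prodrug and released parent were measured by HPLC-UV (Fmoc-Cl derivatization, 254 nm) and/or LC-MS/MS (MRM), and t1/2 was calculated.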

[2] = test system: i.c.v. Aβ1–42-injected C57BL/6 mice; assay: Spontaneous alternation T-maze in i.c.v. Aβ1–42-injected mice; type: in vivo, mouse; conditions: for T-maze alternation rate: mouse, in vivo, po, 250 mg/kg
brain GSH = assay: Quantitation of GSH in brain of i.c.v. Aβ-injected mice; type: in vivo, mouse; conditions: 250 mg/kg oral
[3] = Brain and plasma distribution study in CD-1 mice; type: in vivo, mouse; conditions: CD1 mice
[4] = Conversion of prodrugs into ψ-GSH in liver homogenate; type: in vitro ADME, mouse; conditions: liver homogenates
[5] = test system: glyoxalase enzyme pathway (AGE content); assay: Brain advanced glycation endproducts; type: in vivo, mouse; conditions: i.c.v. Aβ-injected mice, 250 mg/kg oral
GFAP and Iba1 staining = type: in vivo, mouse; conditions: i.c.v. Aβ-injected mice, 250 mg/kg oral
[6] = Conversion of prodrugs into ψ-GSH in brain homogenate; type: in vitro ADME, mouse; conditions: freshly prepared brain homogenates containing proteinase inhibitors
[7] = Stability in mouse liver homogenate; type: in vitro ADME; conditions: for Half-life, tissue homogenate liver: mouse liver homogenate, 1 μM, 37 °C
[8] = Stability in simulated intestinal fluid; type: in vitro ADME; conditions: SIF, 1 μM, 37 °C
Outline: as §1

[9] = test system: glyoxalase pathway (D-lactate); assay: Brain D-lactate measurement; type: in vivo, mouse; conditions: wild type C57BL/6 mice, 500 mg/kg oral, multiple time points
[10] = Stability in mouse plasma; type: in vitro ADME; conditions: mouse plasma (CD-1), 1 μM, 37 °C
Outline: as §1

[11] = Stability in mouse brain homogenate; type: in vitro ADME; conditions: 1 μM, 37 °C

Row | Molecule | T-maze alternation rate [2] | brain reduced GSH compared to the Aβ-only group (brain GSH) | conversion into / release of ψ-GSH in liver homogenate [4] | brain total AGE content versus Aβ1–42 group [5] | Iba1 staining in dorsal hippocampus (GFAP and Iba1 staining) | conversion into / release of ψ-GSH in brain homogenate [6] | Half-life, tissue homogenate liver [7] | Half-life, plasma [10] | further results
1 | CC(=O)SC[C@H](NC(=O)NC[C@H](N)C(=O)O)C(=O)NCC(=O)O [prodrug 1, NH2-γ-L-Glz[-L-Cys(SAc)-Gly-OH]-OH] |  |  |  |  |  |  |  |  | half-life at 1 μM ([1]; simulated gastric fluid (SGF)): ~24 h
2 | Cl.N[C@@H](CNC(=O)N[C@@H](CS)C(=O)NCC(=O)OC1CCCC1)C(=O)OC1CCCC1 [prodrug 5, HCl.NH2-γ-L-Glz[-L-Cys(SH)-Gly-OcPe]-OcPe] | effective in improving the alternation behavior | significantly increased | relatively higher and sustained release; also recorded: detected | significantly reduced | significantly reduced | relatively higher and sustained release; also recorded: detected |  |  | plasma Cmax versus ψ-GSH ([3]; 250 mg/kg oral, comparison ψ-GSH 500 mg/kg i.p.): increased Cmax; brain levels of ψ-GSH after prodrug administration versus ψ-GSH treatment ([3]; prodrug 250 mg/kg oral vs ψ-GSH 500 mg/kg i.p.): lower than; relative brain AUC ([3]; prodrug 250 mg/kg oral, 2-6 h): 1.22 nmol·h/mg tissue
3 | CCOC(=O)SC[C@H](NC(=O)NC[C@H](N)C(=O)OC1CCCC1)C(=O)NCC(=O)OC1CCCC1 [prodrug 6, NH2-γ-L-Glz[-L-Cys(SCOOEt)-Gly-OcPe]-OcPe] |  |  | relatively higher and sustained release |  |  | relatively higher and sustained release |  |  | major metabolite in liver homogenate incubates ([7]; liver homogenate): thiocarbonate cleavage product
4 | N-Ethyloxycarbonyl-γ-L-Glz[-L-Cys(SCOOEt)-Gly-OH]-OH [prodrug 7] | effective in improving the alternation behavior | significantly increased | detected | significantly reduced | significantly reduced | detected | 1.30 h | 113.6 h | Half-life, GI tract gastric phase ([1]; SGF, 1 μM, 37 °C): 17.96 h; Half-life, GI tract intestinal phase [8]: 24.24 h; T-maze repetitive arm entries ([2]; oral treatment, 250 mg/kg once a day, Aβ-only 3.22 ± 0.27): 1.00 ± 0.31; brain D-lactate release [9]: immediate spike; GFAP staining in dorsal hippocampus (GFAP and Iba1 staining): significant reduction; astrocytic and microglial reactivity (GFAP, Iba1) in dentate gyrus (GFAP and Iba1 staining): Mitigation; Half-life, tissue homogenate brain [11]: 9.79 h
5 | NH2-γ-L-Glz[-L-Thz-Gly-OH]-OH [prodrug 4] |  |  |  |  |  |  | 115.5 h | 30.64 h | 
